Experimental data as given in PMC5289284 (Journal of medicinal chemistry, 2016).

How the values were obtained:
PI3Kγ = PI3Kγ (Homo sapiens, UniProt P48736); experiment: PI3Kγ lipid kinase membrane capture assay; assay type: biochemical; settings: for fold selective over PI3Kγ: PI4KIIIβ versus PI3Kγ; for potency for PI3Kγ compared with compound 1: relative to compound 1, Fig. 2A
Summary of the method: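 Radiometric membrane-capture assay. For PI3Kγ, 5nM enzyme was preincubated 15 min with test compound, then cold ATP plus γ32P-ATP was added for 15 min. PI3Kγ final conditions: 50mM HEPES pH 7.5, 100mM NaCl, 0.03% CHAPS, 10mM MgCl2, 80µM PIP2, 10µM ATP, 1uCi. PI4KIIIβ ran 30 min with 2.5nM enzyme, 100µM PI, Bis-Tris Propane pH 7.5, Triton X-100, 10µM ATP, 1uCi. Both used 2% DMSO final.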

PI4KIIIβ = PI4KIIIβ (Homo sapiens, UniProt Q9UBF8); experiment: PI4KIIIβ lipid kinase membrane capture assay; assay type: biochemical; settings: for potency for PI4KIIIβ compared with compound 1: relative to compound 1, Fig. 2A
Chain of PI4KIIIβ (Q9UBF8 whole entry): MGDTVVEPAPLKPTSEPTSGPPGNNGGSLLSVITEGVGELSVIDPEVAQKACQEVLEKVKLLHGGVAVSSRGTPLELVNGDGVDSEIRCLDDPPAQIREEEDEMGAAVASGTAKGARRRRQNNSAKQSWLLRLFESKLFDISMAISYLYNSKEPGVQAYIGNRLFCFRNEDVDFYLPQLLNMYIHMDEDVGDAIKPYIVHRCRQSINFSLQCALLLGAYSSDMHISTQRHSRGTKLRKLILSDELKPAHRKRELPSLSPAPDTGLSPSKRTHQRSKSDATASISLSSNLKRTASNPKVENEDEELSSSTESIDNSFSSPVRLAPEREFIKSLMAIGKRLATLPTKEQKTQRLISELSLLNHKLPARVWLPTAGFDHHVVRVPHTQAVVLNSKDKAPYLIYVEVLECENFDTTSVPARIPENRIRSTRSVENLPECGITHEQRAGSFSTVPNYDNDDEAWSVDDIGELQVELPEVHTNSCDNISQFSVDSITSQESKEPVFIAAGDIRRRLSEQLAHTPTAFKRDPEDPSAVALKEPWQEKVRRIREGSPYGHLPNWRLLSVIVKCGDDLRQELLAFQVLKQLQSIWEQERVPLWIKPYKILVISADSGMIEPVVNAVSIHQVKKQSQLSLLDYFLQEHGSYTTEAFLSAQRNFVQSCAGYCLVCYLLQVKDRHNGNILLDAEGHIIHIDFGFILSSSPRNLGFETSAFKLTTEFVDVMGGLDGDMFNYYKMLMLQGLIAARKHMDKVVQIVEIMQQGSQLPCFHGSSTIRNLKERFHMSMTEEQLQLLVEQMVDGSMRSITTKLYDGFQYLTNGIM
Summary of the method: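 Recombinant PI4KIIIβ with a phosphoinositide substrate and γ32P-ATP in a membrane-capture format. Test compound diluted into 10% DMSO and kinase assay buffer. After the reaction, a 4 µL aliquot was spotted on 0.2 µm nitrocellulose, dried 5 min under a heat lamp, then washed once for 30 s and 6×5 min in 1M NaCl/1% phosphoric acid.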

PI3Kδ = PI3Kδ (Homo sapiens, UniProt O00329); experiment: PI3Kδ lipid kinase membrane capture assay; assay type: biochemical; settings: for fold selective over PI3Kδ: PI4KIIIβ versus PI3Kδ; for potency for PI3Kδ compared with compound 1: relative to compound 1, Fig. 2A
Chain of PI3Kδ (O00329 whole entry): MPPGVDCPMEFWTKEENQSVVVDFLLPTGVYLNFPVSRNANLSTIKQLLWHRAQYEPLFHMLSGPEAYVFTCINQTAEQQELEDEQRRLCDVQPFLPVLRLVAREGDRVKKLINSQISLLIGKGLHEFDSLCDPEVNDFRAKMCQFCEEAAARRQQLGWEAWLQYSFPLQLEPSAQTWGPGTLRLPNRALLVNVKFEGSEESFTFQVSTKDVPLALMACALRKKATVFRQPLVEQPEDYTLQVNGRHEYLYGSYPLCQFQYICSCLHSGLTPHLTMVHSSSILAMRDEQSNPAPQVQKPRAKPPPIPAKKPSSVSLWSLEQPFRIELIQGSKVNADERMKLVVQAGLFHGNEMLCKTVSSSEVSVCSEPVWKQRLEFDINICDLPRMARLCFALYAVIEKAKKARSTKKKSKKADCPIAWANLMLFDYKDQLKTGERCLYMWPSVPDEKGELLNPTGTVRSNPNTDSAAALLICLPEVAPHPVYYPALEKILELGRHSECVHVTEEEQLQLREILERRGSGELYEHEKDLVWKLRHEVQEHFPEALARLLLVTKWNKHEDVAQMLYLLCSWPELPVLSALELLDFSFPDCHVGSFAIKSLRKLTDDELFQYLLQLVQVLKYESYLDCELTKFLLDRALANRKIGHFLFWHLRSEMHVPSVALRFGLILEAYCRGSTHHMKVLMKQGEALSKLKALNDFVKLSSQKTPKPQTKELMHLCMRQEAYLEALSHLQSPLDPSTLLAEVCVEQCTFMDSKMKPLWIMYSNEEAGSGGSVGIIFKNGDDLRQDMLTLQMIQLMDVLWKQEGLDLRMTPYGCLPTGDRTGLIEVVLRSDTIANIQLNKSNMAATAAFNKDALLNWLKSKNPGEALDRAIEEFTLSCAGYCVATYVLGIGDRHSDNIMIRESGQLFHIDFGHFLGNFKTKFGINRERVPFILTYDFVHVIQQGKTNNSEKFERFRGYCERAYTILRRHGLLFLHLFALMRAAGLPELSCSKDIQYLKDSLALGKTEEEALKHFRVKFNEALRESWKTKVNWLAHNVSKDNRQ
Chain of PI3Kδ (P27986 whole entry partner): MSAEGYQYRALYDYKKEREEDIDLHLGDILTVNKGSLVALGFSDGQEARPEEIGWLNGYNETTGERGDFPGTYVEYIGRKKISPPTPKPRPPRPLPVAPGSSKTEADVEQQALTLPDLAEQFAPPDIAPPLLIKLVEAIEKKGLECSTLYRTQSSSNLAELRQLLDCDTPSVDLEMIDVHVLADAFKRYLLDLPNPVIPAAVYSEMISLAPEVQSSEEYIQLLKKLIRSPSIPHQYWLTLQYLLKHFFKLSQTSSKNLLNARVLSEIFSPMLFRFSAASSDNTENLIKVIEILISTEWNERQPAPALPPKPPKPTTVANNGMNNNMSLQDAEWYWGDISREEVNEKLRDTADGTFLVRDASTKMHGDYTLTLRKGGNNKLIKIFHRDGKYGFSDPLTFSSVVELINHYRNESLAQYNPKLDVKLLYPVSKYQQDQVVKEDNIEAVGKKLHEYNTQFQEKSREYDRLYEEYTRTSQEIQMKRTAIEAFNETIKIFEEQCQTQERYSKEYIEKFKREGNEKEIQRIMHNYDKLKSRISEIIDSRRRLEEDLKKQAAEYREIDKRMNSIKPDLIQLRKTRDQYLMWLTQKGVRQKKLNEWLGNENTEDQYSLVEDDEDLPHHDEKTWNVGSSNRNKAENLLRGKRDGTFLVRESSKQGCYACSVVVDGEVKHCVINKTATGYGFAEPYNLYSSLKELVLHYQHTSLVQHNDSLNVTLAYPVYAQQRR

[1] = test system: HCVcc genotype 2a reporter virus J6/JFH1-GLuc in Huh 7.5 cells; experiment: HCV2a antiviral assay; assay type: cell-based, Hepatitis C virus; settings: Huh 7.5 cells stably infected with J6/JFH1-GLuc, three days incubation
vps34 = vps34 (Homo sapiens, UniProt Q8NEB9); experiment: vps34 lipid kinase membrane capture assay; assay type: biochemical; settings: for inhibition of vps34: concentrations up to 20 µM, MnCl2; for potency for vps34 compared with compound 1: relative to compound 1, Fig. 2A
Chain of vps34 (Q8NEB9 whole entry): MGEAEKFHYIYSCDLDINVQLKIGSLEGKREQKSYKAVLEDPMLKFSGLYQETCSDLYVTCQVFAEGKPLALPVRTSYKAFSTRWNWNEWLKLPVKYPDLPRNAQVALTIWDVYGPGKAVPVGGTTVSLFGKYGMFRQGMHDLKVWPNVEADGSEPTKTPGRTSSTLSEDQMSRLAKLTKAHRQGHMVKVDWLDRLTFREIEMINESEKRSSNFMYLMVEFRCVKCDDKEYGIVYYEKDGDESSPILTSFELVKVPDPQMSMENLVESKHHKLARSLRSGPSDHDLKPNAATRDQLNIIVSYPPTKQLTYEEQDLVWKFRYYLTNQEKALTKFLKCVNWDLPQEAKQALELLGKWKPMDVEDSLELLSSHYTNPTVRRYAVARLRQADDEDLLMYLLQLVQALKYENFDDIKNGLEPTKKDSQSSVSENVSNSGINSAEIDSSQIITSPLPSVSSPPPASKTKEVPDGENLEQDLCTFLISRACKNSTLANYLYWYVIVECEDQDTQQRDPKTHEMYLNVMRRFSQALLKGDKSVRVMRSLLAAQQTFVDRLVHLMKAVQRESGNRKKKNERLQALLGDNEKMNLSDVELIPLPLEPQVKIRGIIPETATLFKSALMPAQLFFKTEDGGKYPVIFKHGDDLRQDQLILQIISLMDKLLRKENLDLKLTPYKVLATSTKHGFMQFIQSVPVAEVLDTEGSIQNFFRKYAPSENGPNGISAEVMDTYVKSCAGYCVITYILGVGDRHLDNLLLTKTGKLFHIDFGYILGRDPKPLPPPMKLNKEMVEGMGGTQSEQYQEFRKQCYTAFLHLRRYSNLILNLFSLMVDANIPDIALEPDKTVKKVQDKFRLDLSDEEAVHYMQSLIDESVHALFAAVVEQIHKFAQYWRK
Summary of the method: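 Recombinant vps34 (10nM) was preincubated 15 min with test compound diluted in 10% DMSO/kinase buffer. Cold ATP plus γ32P-ATP (final 10µM ATP, 2.5uCi) was added and the reaction ran 1 hour. Final buffer: 50mM HEPES pH 7.5, 0.1% CHAPS, 2mM MnCl2, 1mM EGTA, 2mM DTT, 100µM PI, 500ng/µL BSA, 2% DMSO. Product was spotted on nitrocellulose and washed in 1M NaCl/1% phosphoric acid.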

Chain of PI3Kγ (P48736 whole entry): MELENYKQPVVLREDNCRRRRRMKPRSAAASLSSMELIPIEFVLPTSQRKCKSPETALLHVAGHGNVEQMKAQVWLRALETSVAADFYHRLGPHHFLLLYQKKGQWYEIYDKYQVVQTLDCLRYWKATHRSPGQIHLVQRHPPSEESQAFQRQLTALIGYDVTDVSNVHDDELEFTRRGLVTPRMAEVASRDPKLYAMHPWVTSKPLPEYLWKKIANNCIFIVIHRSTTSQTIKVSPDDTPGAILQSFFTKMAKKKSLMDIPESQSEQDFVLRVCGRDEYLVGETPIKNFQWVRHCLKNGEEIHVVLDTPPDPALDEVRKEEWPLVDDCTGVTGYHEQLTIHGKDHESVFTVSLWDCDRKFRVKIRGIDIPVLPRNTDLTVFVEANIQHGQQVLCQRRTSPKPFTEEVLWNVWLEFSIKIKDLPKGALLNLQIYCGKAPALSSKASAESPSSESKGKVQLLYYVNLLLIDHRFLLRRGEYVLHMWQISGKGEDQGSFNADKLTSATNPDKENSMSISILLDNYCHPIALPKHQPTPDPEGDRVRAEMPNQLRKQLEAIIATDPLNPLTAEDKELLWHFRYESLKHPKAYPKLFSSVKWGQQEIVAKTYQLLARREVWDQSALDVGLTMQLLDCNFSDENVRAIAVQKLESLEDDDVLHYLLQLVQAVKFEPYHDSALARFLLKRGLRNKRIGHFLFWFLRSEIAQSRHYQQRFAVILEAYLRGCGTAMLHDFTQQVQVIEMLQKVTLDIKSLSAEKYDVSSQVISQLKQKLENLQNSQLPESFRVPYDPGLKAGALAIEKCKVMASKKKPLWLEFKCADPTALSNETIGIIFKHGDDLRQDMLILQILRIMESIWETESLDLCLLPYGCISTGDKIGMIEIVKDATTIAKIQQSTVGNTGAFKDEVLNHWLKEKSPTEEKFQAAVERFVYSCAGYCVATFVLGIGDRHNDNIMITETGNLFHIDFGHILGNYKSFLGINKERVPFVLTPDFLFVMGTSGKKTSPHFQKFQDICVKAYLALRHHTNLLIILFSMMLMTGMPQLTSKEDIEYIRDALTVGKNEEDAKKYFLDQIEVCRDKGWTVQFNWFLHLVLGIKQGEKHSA

SMILES | fold selective over PI3Kγ (PI3Kγ) | potency for PI4KIIIβ compared with compound 1 (PI4KIIIβ) | fold selective over PI3Kδ (PI3Kδ) | further results
COc1ccc(-c2sc(NC(C)=O)nc2C)cc1S(=O)(=O)NCCO [compound 3] | > 40 fold | increase in potency | > 40 fold | –
COc1ccc(-c2sc(NC(=O)C3CCCC3)nc2C)cc1S(=O)(=O)Nc1ccc(O)cc1 [compound 9] | > 140 fold | – | > 20 fold | anti-viral activity against Hepatitis C Virus and toxicity [1]: best combination of anti-viral efficacy, and lowest toxicity; inhibition of vps34 (vps34): no inhibition
Cc1nc(NC(=O)C2CCCC2)sc1-c1ccc(Cl)c(S(=O)(=O)NCCO)c1 [compound 5] | > 90 fold | – | – | –
CC(=O)Nc1nc(C)c(-c2ccc(Br)c(S(=O)(=O)NCCO)c2)s1 [compound 2] | – | slight increase in potency | – | potency for vps34 compared with compound 1 (vps34): slight increase in potency; potency for PI3Kγ compared with compound 1 (PI3Kγ): slight decrease in potency; potency for PI3Kδ compared with compound 1 (PI3Kδ): slight increase in potency
COc1ccc(-c2sc(NC(=O)C(C)(C)C)nc2C)cc1S(=O)(=O)Nc1ccc(O)cc1 [compound 10] | > 1000 fold | – | > 200 fold | anti-viral activity against Hepatitis C Virus and toxicity [1]: best combination of anti-viral efficacy, and lowest toxicity; inhibition of vps34 (vps34): no inhibition; fold selective for PI4KIIIβ across all enzymes tested (PI4KIIIβ; panel of nine related lipid kinases): > 200 fold
CC(=O)Nc1nc(C)c(-c2ccc(Cl)c(S(=O)(=O)Nc3ccc(F)cc3)c2)s1 [compound 7] | – | minimal differences in both potency and specificity | – | –
Cc1nc(NC(=O)C(C)(C)C)sc1-c1ccc(Cl)c(S(=O)(=O)NCCO)c1 [compound 4] | > 600 fold | – | – | –
CC(=O)Nc1nc(C)c(-c2ccc(Cl)c(S(=O)(=O)Nc3ccc(O)cc3)c2)s1 [compound 6] | – | large increase in potency | – | potency for vps34 compared with compound 1 (vps34): large increase in potency; potency for PI3Kγ compared with compound 1 (PI3Kγ): large increase in potency; potency for PI3Kδ compared with compound 1 (PI3Kδ): large increase in potency
